Experimental data as given in ChEMBL document CHEMBL4765392, “Development of coumarine derivatives as potent anti-filovirus entry inhibitors targeting viral glycoprotein” (Eur J Med Chem, 2020).

What was measured:
[1] = Inhibition of envelope glycoprotein in HIV pseudotyped Zaire Ebolavirus infected in human A549 cells assessed as reduction in virus entry measured after 48 hrs by luciferase reporter gene assay; type: cell-based; details: A549, 48 h
How it was run: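 A549 cells (5000/well, seeded 24 h prior) incubated 48 h with 3-fold serial compound dilutions premixed with HIV-backbone luciferase pseudovirions bearing EBOV GP. Entry quantified by luciferase signal, normalized to virus-alone cells. IC50 from logistic regression of dose-response curves.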

[2] = Cytotoxicity against human A549 cells assessed as reduction in cell viability by Celltiter-Glo assay; type: cell-based
How it was run: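 Low-passage A549 cells seeded at 5000/well 24 h ahead, then exposed for 48 h to 3-fold serial compound dilutions in fresh media without virus. Viability read by CellTiter-Glo luminescence and normalized to medium-only cells. CC50 from logistic regression fit of dose-response curves.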

[3] = system: envelope glycoprotein of Zaire Ebolavirus; test: Selectivity index, ratio of CC50 for human A549 cells to IC50 for inhibition of envelope glycoprotein in HIV pseudotyped Zaire Ebolavirus infected in human A549 cells assessed as reduction in virus entry; type: toxicity, cell-based; details: read-out: Ratio CC50/IC50
How it was run: (§1)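 IC50 wells also got HIV luciferase pseudovirions bearing MARV GP or EBOV GP, read by luciferase. CC50 wells got fresh media, read by CellTiter-Glo. Both values come from logistic dose-response fits, and the index is CC50 divided by IC50.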

[4] = system: envelope glycoprotein of Marburgvirus; test: Selectivity index, ratio of CC50 for human A549 cells to IC50 for inhibition of envelope glycoprotein in HIV pseudotyped Marburgvirus infected in human A549 cells assessed as reduction in virus entry; type: toxicity, cell-based; details: read-out: Ratio CC50/IC50; how it was run: as §1

Row | SMILES | IC50 [1] [µM] | CC50 [2] [µM] | selectivity ratio [3] | selectivity ratio [4]
1 | Cc1c(Cc2ccc(OC(F)(F)F)cc2)c(=O)oc2cc(OC[C@H](O)CN3CCC(C(N)=O)CC3)ccc12 | 0.9 | 52 | 55.7 | 36.3
2 | Cc1c(Cc2ccccc2)c(=O)oc2cc(OCC(O)CNc3cc([N+](=O)[O-])ccc3O)ccc12 (stereo unspecified) | 81.3 | > 100 | 12 | 1
3 | Cc1c(Cc2ccc(-c3ccc(C=O)c(F)c3)cc2)c(=O)oc2cc(OCC(O)CN3CCC(C(N)=O)CC3)ccc12 (stereo unspecified) | 10.9 | 62.4 | 5.7 | 11.9
4 | COc1ccc(OC(COc2ccc3c(C)c(Cc4ccccc4)c(=O)oc3c2)CN2CCC(C(N)=O)CC2)cc1 (stereo unspecified) | 10.5 | 94.9 | 9.1 | 11.9
5 | NC(=O)C1CCN(CC(O)COc2ccc3c(C4CC4)cc(=O)oc3c2)CC1 (stereo unspecified) | 17.7 | > 100 | > 5.7 | 3
6 | Cc1c(Cc2ccc(Cl)cc2)c(=O)oc2cc(OCC(O)CN3CCC(C(N)=O)CC3)ccc12 (stereo unspecified) | 2.5 | 40 | 16.3 | 13.8
7 | Cc1c(Cc2ccc(-c3ccccc3)cc2)c(=O)oc2cc(OCC(O)CNc3nccs3)ccc12 (stereo unspecified) | 2.7 | 38.1 | 14.1 | 29.3
8 | Cc1c(Cc2ccc(-c3ccc(C#N)c(F)c3)cc2)c(=O)oc2cc(OCC(O)CN3CCC(C(N)=O)CC3)ccc12 (stereo unspecified) | 3.5 | 29.1 | 8.2 | 12.8
9 | Cc1c(Cc2ccccc2)c(=O)oc2cc(OCC(O)CNCCc3ccccn3)ccc12 (stereo unspecified) | 3.6 | 54.9 | 15.6 | 9.3
10 | Cc1c(Cc2ccccc2)c(=O)oc2cc(OCC(O)CNCCc3ccncc3)ccc12 (stereo unspecified) | 0.9 | > 100 | > 111 | 36.6
11 | Cc1c(Cc2ccc(F)cc2)c(=O)oc2cc(OCC(O)CN3CCC(C(N)=O)CC3)ccc12 (stereo unspecified) | 1.1 | 89.3 | 78.8 | 83.7
12 | Cc1c(Cc2ccc(OC(F)(F)F)cc2)c(=O)oc2cc(OCC(O)CNc3nccs3)ccc12 (stereo unspecified) | 1.5 | 99 | 66 | 82.5
13 | Cc1noc(C)c1-c1ccc(Cc2c(C)c3ccc(OCC(O)CN4CCC(C(N)=O)CC4)cc3oc2=O)cc1 (stereo unspecified) | 5.2 | 36.9 | 7.1 | 11.4
14 | Cc1c(Cc2ccccc2)c(=O)oc2cc(OCC(O)CNCCCO)ccc12 (stereo unspecified) | 8.9 | 53.4 | 6 | 6.3
15 | Cc1c(Cc2ccccc2)c(=O)oc2cc(OCC(O)CNCc3cccs3)ccc12 (stereo unspecified) | 3.5 | 87.3 | 24.9 | 24.9
16 | NC(=O)C1CCN(CC(O)COc2ccc3c(-c4ccccc4)c(Cc4ccccc4)c(=O)oc3c2)CC1 (stereo unspecified) | 2.9 | 25.2 | 8.6 | 11.6
17 | Cc1c(Cc2ccccc2)c(=O)oc2cc(OCC(O)CNCCCCCCO)ccc12 (stereo unspecified) | 1 | 40.3 | – | 16.6
18 | Cc1cc(F)ccc1Cc1c(C)c2ccc(OCC(O)CN3CCC(C(N)=O)CC3)cc2oc1=O (stereo unspecified) | 1.2 | > 100 | > 81.1 | 33.3
19 | COc1ccccc1-c1ccc(Cc2c(C)c3ccc(OCC(O)CN4CCC(C(N)=O)CC4)cc3oc2=O)cc1 (stereo unspecified) | 1.5 | 91.6 | – | 30
20 | Cc1c(Cc2ccccc2)c(=O)oc2cc(OCC(O)CNC3CCOCC3)ccc12 (stereo unspecified) | 2.2 | 38.2 | 17.4 | 17.1
21 | Cc1ccc2nc(NCC(O)COc3ccc4c(C)c(Cc5ccccc5)c(=O)oc4c3)sc2c1 (stereo unspecified) | 10.2 | > 100 | > 9.8 | 11.3
22 | Cc1c(Cc2ccccc2)c(=O)oc2cc(OCC(O)CNc3ccccc3)ccc12 (stereo unspecified) | > 100 | > 100 | – | 1
23 | Cc1c(Cc2ccccc2C(F)(F)F)c(=O)oc2cc(OCC(O)CN3CCC(C(N)=O)CC3)ccc12 (stereo unspecified) | 1.6 | > 100 | > 63.8 | 33
24 | Cc1c(Cc2ccccc2)c(=O)oc2cc(OCC(O)CNCCc3cccnc3)ccc12 (stereo unspecified) | 1.3 | 27.4 | 20.5 | 16.4

Row | SMILES | IC50 [1] [µM] | CC50 [2] [µM] | selectivity ratio [3] | selectivity ratio [4]
25 | Cc1c(Cc2ccc(-c3ccccc3)cc2)c(=O)oc2cc(OCC(O)CN3CCC(C(N)=O)CC3)ccc12 (stereo unspecified) | 0.7 | > 100 | > 143 | 111
26 | Cc1c(Cc2ccccc2)c(=O)oc2cc(OCC(O)CNCc3ccccc3)ccc12 (stereo unspecified) | 1.3 | > 100 | > 75 | 45.5
27 | Cc1c(Cc2ccc(-c3ccccc3C#N)cc2)c(=O)oc2cc(OCC(O)CN3CCC(C(N)=O)CC3)ccc12 (stereo unspecified) | 1.8 | 33.2 | 17.5 | 18.2
28 | Cc1c(Cc2ccc(F)cc2F)c(=O)oc2cc(OCC(O)CN3CCC(C(N)=O)CC3)ccc12 (stereo unspecified) | 1.2 | > 100 | > 81.1 | 23.6
29 | COC(CNCCc1ccncc1)COc1ccc2c(C)c(Cc3ccccc3)c(=O)oc2c1 (stereo unspecified) | 2.8 | 16.6 | 5.9 | 9.6
30 | Cc1c(Cc2ccc(OC(F)(F)F)cc2)c(=O)oc2cc(OCC(O)CNCCc3ccncc3)ccc12 (stereo unspecified) | 2.2 | 14.3 | 6.6 | 10.7
31 | Cc1c(Cc2ccccc2)c(=O)oc2cc(OCCCNc3nccs3)ccc12 | 18 | 50.1 | 2.8 | 3.1
32 | Cc1c(Cc2cccc(F)c2)c(=O)oc2cc(OCC(O)CN3CCC(C(N)=O)CC3)ccc12 (stereo unspecified) | 1.6 | 53.3 | 34 | 22.5
33 | Cc1c(Cc2ccccc2)c(=O)oc2cc(OCC(CN3CCC(C(N)=O)CC3)Oc3ccccc3F)ccc12 (stereo unspecified) | 22.5 | 79.6 | 3.5 | 3.9
34 | NC(=O)C1CCN(CC(O)COc2ccc3c(C4CC4)c(Cc4ccccc4)c(=O)oc3c2)CC1 (stereo unspecified) | 9.4 | > 100 | > 10.6 | 15.3
35 | Cc1c(Cc2ccc(-c3ccc(F)cc3)cc2)c(=O)oc2cc(OCC(O)CN3CCC(C(N)=O)CC3)ccc12 (stereo unspecified) | 1.5 | 19.3 | 13.1 | 18.1
36 | Cc1c(Cc2ccccc2)c(=O)oc2cc(OCC(O)CNc3nc4ccccc4[nH]3)ccc12 (stereo unspecified) | > 100 | > 100 | – | 1
37 | Cc1c(Cc2cccc3ccccc23)c(=O)oc2cc(OCC(O)CN3CCC(C(N)=O)CC3)ccc12 (stereo unspecified) | 1.5 | 42.4 | 28.5 | 36.6
38 | Cc1c(Cc2ccccc2)c(=O)oc2cc(OCC(O)CNc3nccs3)ccc12 (stereo unspecified) | 2.1 | 93 | 44.3 | 33.2
39 | Cc1c(Cc2ccc(C(F)(F)F)cc2)c(=O)oc2cc(OCC(O)CN3CCC(C(N)=O)CC3)ccc12 (stereo unspecified) | 1.1 | 89.3 | 78.8 | 83.7
40 | Cc1c(Cc2ccccc2)c(=O)oc2cc(OCC(O)CN3CCC(C(N)=O)CC3)ccc12 (stereo unspecified) | 3.4 | > 100 | > 29.4 | 3.4
41 | Cc1c(Cc2ccccc2)c(=O)oc2cc(OCC(O)CNn3ccnn3)ccc12 (stereo unspecified) | > 100 | > 100 | – | 1
42 | COc1ccc(Cc2c(C)c3ccc(OCC(O)CN4CCC(C(N)=O)CC4)cc3oc2=O)c(Br)c1 (stereo unspecified) | 2.5 | 44.4 | 18 | 8.6
43 | Cc1c(Cc2ccc(OC(F)(F)F)cc2)c(=O)oc2cc(OCC(O)CN3CCC(C(N)=O)CC3)ccc12 (stereo unspecified) | 0.5 | 68.2 | 136 | 56.8
44 | Cc1c(Cc2ccc(OC(F)(F)F)cc2)c(=O)oc2cc(OC[C@@H](O)CN3CCC(C(N)=O)CC3)ccc12 | 0.7 | 64.9 | 92.6 | 46.3
45 | C#CCNCC(O)COc1ccc2c(C)c(Cc3ccccc3)c(=O)oc2c1 (stereo unspecified) | 5.9 | 95.5 | 16.1 | 17.2
46 | Cc1cc(=O)oc2cc(OCC(O)CN3CCC(C(N)=O)CC3)ccc12 (stereo unspecified) | 9.3 | > 100 | > 10.8 | 12
47 | Cc1c(Cc2ccc(-c3ccc(C(F)(F)F)cc3)cc2)c(=O)oc2cc(OCC(O)CN3CCC(C(N)=O)CC3)ccc12 (stereo unspecified) | 1.2 | > 100 | > 85.7 | 76.9
48 | Cc1c(Cc2ccccc2)c(=O)oc2cc(OCC(O)CNc3ccc(Br)cc3)ccc12 (stereo unspecified) | > 100 | > 100 | – | 1
